From ChEMBL document CHEMBL1287734, “Synthesis, molecular modeling and biological evaluation of guanidine derivatives as novel antitubulin agents” (Bioorg Med Chem, 2010)
Activity calls are given as the source filed them. No cut-off for these calls is given here.

Columns and labels:
MCF7 [1] = test: Cell cycle arrest in human MCF7 cells assessed as accumulation at S phase at 50 nM after 24 hrs by flow cytometry relative to control; format: functional
Summary of the method: (§1)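 Cells treated at 50 nM or 500 nM for 24 h, collected and fixed overnight in 70% ethanol at −20 °C. After two PBS washes, RNase A (0.5 mg/mL) and propidium iodide (2.5 µg/mL) were added for 30 min. DNA content was measured by flow cytometry and the percentage of cells in each cycle phase was determined.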

MCF7 [2] = test: Antiproliferative activity against human MCF7 cells after 48 hrs by MTT assay; format: functional, cell-based; settings: MCF7, 48 h
Summary of the method: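 After 24 h at 37 °C, 5% CO₂, compounds were added at preset concentrations for 48 h. MTT (2.5 mg/mL in PBS) was then added for 4 h, followed by 10% SDS–5% isobutyl alcohol–0.01 M HCl overnight at 37 °C. OD read at 570 nm. Triplicate wells per concentration; each assay run at least three times.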

MCF7 [3] = test: Induction of apoptosis in human MCF7 cells assessed as morphological changes at 1 uM after 24 hrs using DAPI staining by fluorescence microscopic analysis; format: functional, cell-based
Summary of the method: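 Cells cultured on 6-well plates and treated at 0 or 1.0 µM for 24 h. Fixed in ice-cold 4% paraformaldehyde for 20 min, then permeabilized in 0.1% sodium citrate/0.1% Triton X-100 for 2 min at 4 °C. Stained with DAPI (300 nM) and examined by fluorescence microscopy for nuclear morphology.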

MCF7 [4] = test: Cell cycle arrest in human MCF7 cells assessed as accumulation at sub-G1 phase at 50 nM after 24 hrs by flow cytometry relative to control; format: functional; summary of the method: as §1
MCF7 [5] = test: Cell cycle arrest in human MCF7 cells assessed as accumulation at G2/M phase at 500 nM after 24 hrs by flow cytometry relative to control; format: functional; summary of the method: as §1
MCF7 [6] = test: Cell cycle arrest in human MCF7 cells assessed as accumulation at G2/M phase after 24 hrs by flow cytometry; format: functional, cell-based; summary of the method: as §1
MCF7 [7] = test: Cell cycle arrest in human MCF7 cells assessed as accumulation at G1 phase at 50 nM after 24 hrs by flow cytometry relative to control; format: functional; summary of the method: as §1
MCF7 [8] = test: Cell cycle arrest in human MCF7 cells assessed as accumulation at S phase at 500 nM after 24 hrs by flow cytometry relative to control; format: functional; summary of the method: as §1
MCF7 [9] = test: Cell cycle arrest in human MCF7 cells assessed as accumulation at G1 phase at 500 nM after 24 hrs by flow cytometry relative to control; format: functional; summary of the method: as §1
MCF7 [10] = test: Cell cycle arrest in human MCF7 cells assessed as accumulation at G2/M phase at 50 nM after 24 hrs by flow cytometry relative to control; format: functional; summary of the method: as §1
MCF7 [11] = test: Cell cycle arrest in human MCF7 cells assessed as accumulation at sub-G1 phase at 500 nM after 24 hrs by flow cytometry relative to control; format: functional; summary of the method: as §1
[12] = Inhibition of bovine brain tubulin polymerization by turbidimetric analysis; set-up: species or system Bos taurus
Summary of the method: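 Purified bovine brain tubulin (10 µM) preincubated with varying compound concentrations in glutamate buffer at 30 °C, then cooled to 0 °C. GTP added, mixtures warmed to 30 °C in cuvettes, and assembly followed by turbidity.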

MCF7 [13] = test: Cell cycle arrest in human MCF7 cells assessed as accumulation at G2/M phase after 24 hrs by flow cytometry relative to control; format: functional; summary of the method: as §1
MCF7 [14] = test: Cell cycle arrest in human MCF7 cells assessed as accumulation at G1 phase after 24 hrs by flow cytometry relative to control; format: functional; summary of the method: as §1
MCF7 [15] = test: Cell cycle arrest in human MCF7 cells assessed as accumulation at sub-G1 phase after 24 hrs by flow cytometry relative to control; format: functional; summary of the method: as §1
MCF7 [16] = test: Cell cycle arrest in human MCF7 cells assessed as accumulation at S phase after 24 hrs by flow cytometry relative to control; format: functional; summary of the method: as §1

With `N=C(N)N/N=C(/C=C/c1ccccc1)c1ccc(Br)cc1` the Activity (MCF7 [1]) was 14.54%, the IC50 (MCF7 [2]) was 0.09 µM and the Activity (MCF7 [3]) was “Active”. The Activity (MCF7 [4]) was 2.63%, the Activity (MCF7 [5]) was 54.12% and the Activity (MCF7 [6]) was “Dose-dependent effect”. The Activity (MCF7 [7]) was 48.76%, the Activity (MCF7 [8]) was 3.14% and the Activity (MCF7 [9]) was 1.5%. The Activity (MCF7 [10]) was 23.38%, the Activity (MCF7 [11]) was 4.52% and the IC50 [12] was 8.4 µM.
`N=C(N)N/N=C(/C=C/c1ccc(F)cc1)c1ccccc1` showed an IC50 (MCF7 [2]) of 2.5 µM and an IC50 [12] of 28 µM.
With `N=C(N)N/N=C(/C=C/c1ccccc1Br)c1ccccc1` the IC50 (MCF7 [2]) was 4.2 µM and the IC50 [12] was 52 µM.
In the case of `N=C(N)N/N=C(/C=C/c1cccc2ccccc12)c1ccccc1`, the IC50 (MCF7 [2]) is reported as 1.6 µM and the IC50 [12] is reported as 18 µM.
`COc1ccccc1/C=C/C(=N/NC(=N)N)c1ccccc1` showed an IC50 (MCF7 [2]) of 7.2 µM and an IC50 [12] of 84 µM.
For `Cc1ccc(C(/C=C/c2ccccc2)=N\NC(=N)N)cc1`, the IC50 (MCF7 [2]) was 14 µM and the IC50 [12] was 150 µM.
For `Cc1ccc(/C=C/C(=N/NC(=N)N)c2ccccc2)cc1`, the IC50 (MCF7 [2]) was 16 µM and the IC50 [12] was 170 µM.
Work on `COc1ccc(/C=C/C(=N/NC(=N)N)c2ccccc2)cc1` yielded an IC50 (MCF7 [2]) of 14 µM and an IC50 [12] of 140 µM.
`N=C(N)N/N=C(/C=C/c1ccc(Cl)cc1)c1ccccc1` gave an IC50 (MCF7 [2]) of 0.7 µM and an IC50 [12] of 14 µM.
Compound `N=C(N)N/N=C(/C=C/c1ccccc1)c1ccc(Cl)c(Cl)c1` has an IC50 (MCF7 [2]) of 1.9 µM and an IC50 [12] of 24 µM.
Compound `N=C(N)N/N=C(/C=C/c1ccc(OCc2ccccc2)cc1)c1ccccc1` has an IC50 (MCF7 [2]) of 1.2 µM and an IC50 [12] of 16 µM.
With `COc1ccc(C(/C=C/c2ccccc2)=N\NC(=N)N)cc1` the IC50 (MCF7 [2]) was 13 µM and the IC50 [12] was 130 µM.
Compound `N=C(N)N/N=C(/C=C/c1ccc(Br)cc1)c1ccccc1` has an IC50 (MCF7 [2]) of 0.25 µM and an IC50 [12] of 10 µM.
For `N=C(N)N/N=C(/C=C/c1cccc([N+](=O)[O-])c1)c1ccccc1`, the IC50 (MCF7 [2]) was 6.5 µM and the IC50 [12] was 85 µM.
For `N=C(N)N/N=C(/C=C/c1cccc(F)c1)c1ccccc1`, the IC50 (MCF7 [2]) was 16 µM and the IC50 [12] was 150 µM.
For `COc1cccc(/C=C/C(=N/NC(=N)N)c2ccccc2)c1`, the IC50 (MCF7 [2]) was 13 µM and the IC50 [12] was 130 µM.
`COc1ccc(/C=C\c2cc(OC)c(OC)c(OC)c2)cc1O` [COMBRETASTATIN A4] showed an IC50 [12] of 2.2 µM.
In the case of `N=C(N)N/N=C(/C=C/c1ccccc1)c1ccc(Cl)cc1`, the IC50 (MCF7 [2]) is reported as 0.35 µM and the IC50 [12] is reported as 15 µM.
With `N=C(N)N/N=C(/C=C/c1ccccc1Cl)c1ccccc1` the IC50 (MCF7 [2]) was 4.2 µM and the IC50 [12] was 55 µM.
In the case of `N=C(N)N/N=C(/C=C/c1ccccc1)c1ccccc1`, the IC50 (MCF7 [2]) is reported as 17 µM and the IC50 [12] is reported as 140 µM.
`N=C(N)N/N=C(/C=C/c1ccccc1F)c1ccccc1` gave an IC50 (MCF7 [2]) of 3.9 µM and an IC50 [12] of 42 µM.
`N=C(N)N/N=C(/C=C/c1ccc(-c2ccccc2)cc1)c1ccccc1` showed an IC50 (MCF7 [2]) of 0.8 µM and an IC50 [12] of 12 µM.
Work on `COc1cc2c(c(OC)c1OC)-c1ccc(OC)c(=O)cc1[C@@H](NC(C)=O)CC2` [COLCHICINE] yielded an Activity (MCF7 [13]) of 43.11%, an Activity (MCF7 [14]) of 8.58% and an Activity (MCF7 [15]) of 14.58%. For the same compound, the Activity (MCF7 [16]) was 8.16%.
